Results: PubChem BioAssay
Calls of active or inactive are those of the source. Rule as the data show it, unless noted: active = inhibition above about 30%; inactive = the rest.

Tests used:
[1] = reduced viability of SK-BR-3 breast cancer cells – cell-based, 24 h, human, pilot screen (AID 572;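 active = viability at or below 10% of carrier control in both of two separate runs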;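 also: compound exposure lasted between 18 and 24 h rather than exactly 24 h; 100% = carrier-treated control wells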); settings: SK-BR-3 viability, CellTiter-Glo luminescence, at 10 µM, stronger effect = lower value
[2] = HUVEC growth inhibition – cell-based, human, primary screen (AID 575;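 active = viability at or below 30% in both replicate assays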;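 also: 100% = median of untreated cell wells with 0.1% DMSO on each plate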); settings: HUVEC proliferation, CellTiter-Glo luminescence, 72 h; at 10 µM; stronger effect = lower value
Method in brief: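 Test system – primary HUVEC, no more than 12 passages · Dosing – one dose, 10 µM final, 0.1% DMSO · Times – 72 h treatment at 37 °C · Measured by – ATP-based CellTiter-Glo luminescent read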

[3] = H69AR cell proliferation blockers – human, duplicate replicates, primary screen (AID 580;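 active = viability at or under a set limit in both replicates, limit being median viability minus 3 SD, cut at about 48% in these data, passing the limit was not always enough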;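 also: 100% = mean luminescence of untreated wells and 0% = no signal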); settings: H69AR lung tumor cells viability, ATP luminescence, 72 h; at 10 µM; stronger effect = lower value
[4] = MRP1 drug-resistance reversers in H69AR cells – cell-based, doxorubicin co-treatment, pilot screen (AID 601;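 active = viability loss from added drug above about 55%, and viability with drug at most 40%, in both replicates, limit read from the data, passing the limit was not always enough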); settings: CellTiter-Glo, 72 h, at 10 µM; for differential viability (reversal): stronger effect = higher value
[5] = yeast transport mutant growth inhibition pilot in 384-well plates, post-Golgi transport modulator project (AID 636; in the data active = inhibition above about 31%); settings: absorbance 615 nm, about 18 h, stronger effect = higher value
[6] = growth suppression of yeast trafficking mutant, preliminary HTS, modulators of trafficking downstream of Golgi apparatus project, 1536-format plate, OD 615 nm (AID 637); settings: yeast transport mutant growth, absorbance 615 nm, 18 h; stronger effect = higher value
[7] = H69AR cells + 2 uM doxorubicin, measured here: viability with 2 uM doxorubicin, stronger effect = lower value
[8] = H69AR cells, compound alone cytotoxicity

Compound	viability [1]	viability [2]	viability [3]	differential viability (reversal) ([4]; H69AR cells + 2 uM doxorubicin)	viability [4, 7] [%]	viability [4, 8] [%]	inhibition [5]	inhibition [6]
CCCCCC#CCC#CCC#CCC#CCCCC(=O)O	152% (inactive)	66.2% (inactive)	93.6% (inactive)	-0.29% (inactive)	93.9	93.6	0.78% (inactive)	8.33% (inactive)
C[C@]12C=CC(=O)C=C1CC[C@@H]1[C@@H]2[C@@H](O)C[C@@]2(C)[C@H]1CC[C@]2(O)C(=O)COC(=O)CCC(=O)O	112% (inactive)	80.3% (inactive)	84.4% (inactive)	2.96% (inactive)	81.4	84.4	1.95% (inactive)	1.33% (inactive)
c1ccc(-c2nc3cnccn3c2Nc2ccc3c(c2)OCCO3)cc1	96% (inactive)	107% (inactive)	91.5% (inactive)	38.5% (inactive)	52.9	91.5	-5.47% (inactive)	-1.27% (inactive)
CS(=O)(=O)N(Cc1ccccc1)c1ccc(C(=O)N2CCOCC2)cc1	95% (inactive)	105% (inactive)	97.7% (inactive)	6.74% (inactive)	91	97.7	-2.86% (inactive)	-5.57% (inactive)
COc1cccc2sc(NC(=O)c3ccc(S(=O)(=O)N4CCOCC4)cc3)nc12	113% (inactive)	85.5% (inactive)	86.7% (inactive)	16.8% (inactive)	69.8	86.7	-7.16% (inactive)	-8.18% (inactive)
NS(=O)(=O)c1ccc(C(=O)O)cc1	92% (inactive)	93.4% (inactive)	99% (inactive)	11.6% (inactive)	87.5	99	5.45% (inactive)	-5.33% (inactive)
Cc1cc(C(=O)Nc2cccnc2)no1	99% (inactive)	101% (inactive)	98.3% (inactive)	0.295% (inactive)	98	98.3	3.78% (inactive)	-2.18% (inactive)
Cc1noc(C)c1CSc1nnc2scc(-c3ccc(Cl)cc3)n12	88% (inactive)	113% (inactive)	91.6% (inactive)	4.96% (inactive)	86.7	91.6	-8.63% (inactive)	1.13% (inactive)
Cc1c(NC(=O)C(C)OC(=O)c2cc3c4ccccc4n(C)c3s2)c(=O)n(-c2ccccc2)n1C (configuration not stated)	94% (inactive)	80.8% (inactive)	78.4% (inactive)	-10% (inactive)	88.4	78.4	-11.4% (inactive)	1.13% (inactive)
Cn1nc(-c2ccc(N3CCCCC3)c(NC(=O)c3ccco3)c2)c2ccccc2c1=O	107% (inactive)	56.2% (inactive)	32.3% (active)	11.6% (inactive)	20.8	32.3	1.6% (inactive)	4.35% (inactive)
CC(=O)SCCC(=O)Nc1ccccc1	88% (inactive)	87.2% (inactive)	92.5% (inactive)	5.22% (inactive)	87.3	92.5	-7.12% (inactive)	0.81% (inactive)
Cc1cc(NC(=O)c2ccccc2)ncc1NC(=O)c1ccco1	94% (inactive)	96.2% (inactive)	109% (inactive)	9.27% (inactive)	99.9	109	-4.42% (inactive)	0.32% (inactive)
C=CCOC(=O)CC(NC(=O)c1ccccc1)c1ccccc1 (configuration not stated)	110% (inactive)	108% (inactive)	105% (inactive)	19.7% (inactive)	85.3	105	-3.73% (inactive)	-5.45% (inactive)
CC(C)OC(=O)CCCCCN1C(=O)CSC1=S	108% (inactive)	86.7% (inactive)	68.2% (inactive)	-7.49% (inactive)	75.7	68.2	-0.67% (inactive)	-6.13% (inactive)
CCCC(=O)Nc1ccc(C(=O)O)cc1NC(=O)CCC	77% (inactive)	97.3% (inactive)	96.3% (inactive)	-23% (inactive)	119	96.3	-3.56% (inactive)	1.45% (inactive)
c1ccc2c(SCc3cn4cccnc4n3)ncnc2c1	108% (inactive)	99.9% (inactive)	88.4% (inactive)	10.4% (inactive)	78	88.4	-4.8% (inactive)	-3.82% (inactive)
Cc1cc(C)cc(NC(=O)CN(C)S(=O)(=O)c2cnc[nH]2)c1	113% (inactive)	104% (inactive)	100% (inactive)	8.86% (inactive)	91.3	100	-2.13% (inactive)	-6.36% (inactive)
Cc1ccc(S(=O)(=O)NCC(c2cccnc2)N(C)C)cc1 (configuration not stated)	96% (inactive)	109% (inactive)	95.1% (inactive)	-8.1% (inactive)	103	95.1	-5.75% (inactive)	1.82% (inactive)
O=C1C2CC=C(Cl)CC2C(=O)N1CNc1ccccn1 (configuration not stated)	112% (inactive)	108% (inactive)	98.8% (inactive)	-6.09% (inactive)	105	98.8	-2.05% (inactive)	5.65% (inactive)
